From PubChem
T cell modulator = T cell immune modulation candidate. AID 2052. response (vesicle binding), % at 7 µM. 2C CD8+ T cell-vesicle binding, flow cytometry; active compounds read low. 330,000 tested, 0.068% active;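 active = response, share of CD8 T cells binding vesicles, and their 90th percentile fluorescence all below set limits, cut at about 80% in these data, passing the limit was not always enough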;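 note: values below 100% mean blocked vesicle binding to the CD8+ T cells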
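Incubation: binding step 1.5 h, 37 °C, antibody labelling 20 min, ice; system: murine 2C transgenic CD8+ T lymphocytes; technique: cytometric PE anti-B7-1 and Alexa647 anti-CD8 signals after 1% paraformaldehyde fixation; also added: QL9-charged Drosophila Ld/ICAM-1/B7-1 vesicles; control set: naked versus QL9-loaded vesicles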
CTSL1 counter = blocks F. hepatica cathepsin L1 in PFM18AAP counter-screen; recombinant F. hepatica cathepsin L1, Z-Leu-Arg-MCA fluorescence; inhibition, % at 5.96 µM; 300,000 tested, 0.49% active; AID 1906;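 active = inhibition above the mean of all tested compounds plus 3 SD, set per screening campaign, cut at about 17% in these data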;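 note: 0% = plate median of test compound wells and 100% = 1 µM Z-Phe-Ala-diazomethylketone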
IMP-1 inh-1 = inhibitors of Pseudomonas aeruginosa IMP-1 metallo-beta-lactamase. AID 1556. purified IMP-1, nitrocefin hydrolysis, epi-absorbance fluorescence. inhibition, % at 5.6 µM. 290,000 tested, 0.45% active;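 active = inhibition above the mean plus 3 SD of all compounds in the same screening run, cut at about 4.5% in these data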;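 note: 0% = IMP-1 with DMSO and 100% = DMSO wells lacking enzyme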
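System: purified IMP-1; amount: IMP-1 0.2 nM before substrate addition; compound: single dose, 5.6 µM; times: 25 °C, 15 min preincubation, 25 min reaction; signal: Epi-absorbance via hydrolysed-nitrocefin quenching of white-plate fluorescence, 480/530 nm, EDTA stop; benchmarks: DMSO with and without IMP-1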
VIM-2 inh = inhibitors of Pseudomonas aeruginosa VIM-2 metallo-beta-lactamase | purified VIM-2, nitrocefin hydrolysis, epi-absorbance fluorescence | inhibition, % at 5.6 µM | 290,000 tested, 0.89% active;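 active = inhibition above the mean of all tested compounds plus 3 SD, cutoff set per screening run, cut at about 7.5% in these data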;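 note: red hydrolysis product quenches plate fluorescence so inhibitors raise well fluorescence; 0% = enzyme with DMSO and 100% = DMSO without enzyme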
UBC9 SUMO inh = SUMOylation inhibition; P63279; HTRF SUMOylation assay, SAE1/SAE2 + UBC9, in vitro; inhibition, % at 35 µM; 290,000 tested, 0.36% active; AID 2006; in the data active = inhibition above about 50%, passing the limit was not always enough
pCIP destab = lowers stability of the mouse p/CIP coactivator protein; F442A p/CIP-EGFP cells, EGFP fluorescence, 16 h; decrease of EGFP signal, % at 10 µM; 290,000 tested, 0.01% active; AID 1984;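 active = EGFP signal decrease of at least 30% at 10 µM or well 3 SD below plate mean, unless failing retest; inactive = the rest, including hits failing retest or dose response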
Target sequence (Q05BA5 1-1403): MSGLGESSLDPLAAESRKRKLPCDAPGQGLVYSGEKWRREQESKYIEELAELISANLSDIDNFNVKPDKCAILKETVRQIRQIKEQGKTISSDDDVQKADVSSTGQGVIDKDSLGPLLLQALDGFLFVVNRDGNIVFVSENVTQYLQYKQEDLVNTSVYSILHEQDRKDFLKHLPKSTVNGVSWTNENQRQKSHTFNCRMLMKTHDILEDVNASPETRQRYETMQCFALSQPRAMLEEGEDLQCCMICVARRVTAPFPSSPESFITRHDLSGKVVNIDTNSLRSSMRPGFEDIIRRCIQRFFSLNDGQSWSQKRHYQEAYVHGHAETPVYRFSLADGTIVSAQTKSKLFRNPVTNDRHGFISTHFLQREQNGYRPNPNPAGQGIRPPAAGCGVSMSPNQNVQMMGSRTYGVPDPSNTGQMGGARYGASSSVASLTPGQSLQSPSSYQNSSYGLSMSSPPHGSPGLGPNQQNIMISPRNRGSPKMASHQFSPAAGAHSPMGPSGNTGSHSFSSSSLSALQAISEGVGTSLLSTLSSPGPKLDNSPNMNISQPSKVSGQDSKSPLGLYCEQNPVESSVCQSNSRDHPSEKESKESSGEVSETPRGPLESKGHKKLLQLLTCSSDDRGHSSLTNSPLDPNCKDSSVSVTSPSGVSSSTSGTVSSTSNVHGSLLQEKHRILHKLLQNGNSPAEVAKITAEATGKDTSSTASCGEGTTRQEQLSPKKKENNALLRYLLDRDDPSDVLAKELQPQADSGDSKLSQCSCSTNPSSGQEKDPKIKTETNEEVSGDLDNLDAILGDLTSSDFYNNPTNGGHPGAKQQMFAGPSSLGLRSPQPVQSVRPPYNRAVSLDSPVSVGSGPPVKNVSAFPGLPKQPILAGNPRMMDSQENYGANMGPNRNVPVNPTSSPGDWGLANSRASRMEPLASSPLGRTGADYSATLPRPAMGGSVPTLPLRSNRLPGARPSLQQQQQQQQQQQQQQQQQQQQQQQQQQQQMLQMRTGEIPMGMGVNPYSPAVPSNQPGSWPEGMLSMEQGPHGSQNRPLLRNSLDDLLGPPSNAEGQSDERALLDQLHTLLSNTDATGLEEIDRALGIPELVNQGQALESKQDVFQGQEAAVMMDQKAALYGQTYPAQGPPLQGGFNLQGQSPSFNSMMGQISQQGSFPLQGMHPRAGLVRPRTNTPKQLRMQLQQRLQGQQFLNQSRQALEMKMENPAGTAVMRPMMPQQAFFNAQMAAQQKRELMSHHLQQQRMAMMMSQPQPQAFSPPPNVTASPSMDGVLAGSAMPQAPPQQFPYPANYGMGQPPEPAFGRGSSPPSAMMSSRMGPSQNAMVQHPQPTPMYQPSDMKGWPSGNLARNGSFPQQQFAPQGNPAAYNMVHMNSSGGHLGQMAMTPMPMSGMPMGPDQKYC
IMP-1 inh-2 = selectivity counter-screen for VIM-2 inhibitors: IMP-1 metallo-beta-lactamase inhibitors; inhibition, % at 5.6 µM; purified IMP-1, nitrocefin hydrolysis, epi-absorbance fluorescence; 1,300 tested, under 10 active; shares compounds with VIM-2 inh; call rule not given here;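 note: 0% = enzyme with vehicle and 100% = vehicle without enzyme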
VIM-2 FRET inh = VIM-2 FRET inhibition, artifact counter-screen; shares compounds with VIM-2 inh; 1,300 tested, 23% active; purified VIM-2, CCF2 FRET substrate hydrolysis; inhibition, % at 5.6 µM;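 active = inhibition above the mean of all tested compounds plus 3 SD, cut at about 19% in these data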;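 note: 0% = VIM-2 plus DMSO and 100% = no enzyme wells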
TEM-1 counter = blocks E. coli TEM-1 beta-lactamase in VIM-2 selectivity screen | shares compounds with VIM-2 inh | Purified TEM-1, nitrocefin hydrolysis, epi-absorbance fluorescence | inhibition, % at 5.6 µM | 1,300 tested, 3% active | AID 1866;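 active = inhibition above that campaign's mean inhibition plus 3 SD, cut at about 0.46% in these data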;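 note: 0% = TEM-1 with DMSO and 100% = TEM-1 with 100 µM potassium clavulanate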
VIM-2 inh conf = confirmation of P. aeruginosa VIM-2 metallo-beta-lactamase inhibitors. inhibition, % at 5.6 µM. shares compounds with VIM-2 inh. 1,300 tested, 96% active. purified VIM-2, nitrocefin hydrolysis, epi-absorbance. AID 2187;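 active = inhibition of the VIM-2 beta-lactamase enzyme above about 11% from the earlier first-round screen, limit read from the data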;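 note: 0% = VIM-2 with DMSO and 100% = buffer wells without enzyme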
Active calls of the source: *; . = no result given. A selection: hits, their analogues and other compounds. The true share with any hit is near 1.9%.

SMILES	T cell modulator	CTSL1 counter	IMP-1 inh-1	VIM-2 inh	UBC9 SUMO inh	pCIP destab	IMP-1 inh-2	VIM-2 FRET inh	TEM-1 counter	VIM-2 inh conf
CCN(CC)CCCNc1nc(CN2CCOCC2)nc2sc3c(c12)CCC3	171.7	-2.5	-1.4	4.4	2.1	-9.4	.	.	.	.
CCN(CC)C(=S)Nc1ccc(Cl)c(Cl)c1	398.9	-1.6	-1.8	-1.4	-0.9	2.0	.	.	.	.
C=CCN(CC=C)Cc1c(O)ccc2c1oc(=O)c1ccccc12	134.5	-3.1	-1.9	17.3*	.	.	-2.9	-20.9	-4.8	44.0*
CCN1CCN(c2ccc(NC(=O)c3cccc(N4CCCC4=O)c3)cc2)CC1	169.4	2.2	-1.8	16.8*	21.3	-9.0	-2.9	-2.6	-4.1	22.2*
Cc1ccc(-c2csc(NC(=O)CSc3nc4ccccc4c(=O)n3CCCN(C)C)n2)cc1	461.2	1.7	-2.1	-4.6	-9.0	-9.9	.	.	.	.
CCCCN1CC(O)=C(c2nc(-c3ccc(Cl)cc3)cs2)C1=N	102.4	-1.1	-3.5	-2.8	10.1	-12.6	.	.	.	.
CN1CCN(c2ccc(NC(=O)c3ccc4c(c3)OCCO4)cc2)CC1	341.2	10.1	-1.8	17.6*	0.8	-2.7	-2.5	-5.9	-5.9	34.1*
CCc1cc(=O)oc2cc(C)cc(OCC(=O)NC3CCN(Cc4ccccc4)CC3)c12	484.3	-0.6	-4.5	12.8*	20.2	2.2	-2.6	-0.2	-5.2	23.6*
CC1=CC2=NC(=O)/C(=C\c3cc(C)n(-c4cccc(Cl)c4)c3C)C(=N)N2O1	628.8	-3.1	-3.1	-2.0	-3.0	-5.8	.	.	.	.
Fc1ccc(-c2nc3c(-c4ccc(Cl)cc4)cnn3cc2CCN2CCOCC2)cc1	144.6	-1.5	-2.5	-2.2	9.5	0.1	.	.	.	.
O=C1Nc2cc(C(=O)NCCCN3CCOCC3)ccc2S/C1=C/c1ccccc1F	463.3	-3.3	-1.2	29.7*	11.0	-0.8	-3.2	49.5*	-6.3	34.0*
CCCN(CCC)CCCNC(=O)c1cc2c(-c3ccc(OC)c(OC)c3)nn(C)c2s1	205.5	5.1	-4.0	12.3*	24.1	-6.6	-3.5	-3.7	-5.7	23.8*
COc1ccc(CCN(CC(=O)NC2CCCC2)C(=O)Cn2nnc(-c3ccc(C)o3)n2)cc1OC	372.6	-5.3	-3.5	-2.1	1.8	0.6	.	.	.	.
CN(Cc1ccco1)S(=O)(=O)c1nnc(NC(=O)c2ccccc2Cl)s1	576.0	1.0	-2.9	9.1*	.	-7.4	.	.	.	.
S=C(NCCc1ccccc1)N1CCN(C23CC4CC(CC(C4)C2)C3)CC1	169.5	-2.6	-1.2	-2.6	7.4	-2.7	.	.	.	.
CCN(CC)CCNC(=O)c1c(C)n(-c2ccccc2)c2cc(Br)c(OC)cc12	253.4	-4.3	-1.8	8.0*	10.3	-10.0	.	.	.	.
O=C(CSc1ncn[nH]1)N1N=C(c2ccc(Cl)cc2)CC1c1ccco1 (stereo not given)	281.5	3.5	-0.5	13.0*	-3.9	13.3	-3.0	30.5*	-6.3	16.6*
Cc1cc(NCCCn2ccnc2)n2nc(-c3ccc(Cl)cc3)cc2n1	.	8.3	-2.3	38.5*	-5.7	2.5	-2.6	-23.0	-4.8	46.7*
CCN(CC)S(=O)(=O)c1cc(NC(=O)CNc2cccc(S(=O)(=O)N3CCOCC3)c2)ccc1C	559.4	-0.4	.	.	.	.	.	.	.	.
O=C(Cn1[nH]c(=O)c2ccccc2c1=O)NC1CCCCCC1	238.9	-1.2	-2.8	-4.1	-0.7	1.7	.	.	.	.
CCn1c2ccccc2c2cc(NC(=O)C(C)OC(=O)c3ccc(NC(=O)CC#N)cc3)ccc21 (stereo not given)	388.4	.	.	.	.	.	.	.	.	.
